From ChEMBL document CHEMBL1125611, “Synthesis and biological evaluation of a series of 1,1-dichloro-2,2,3-triarylcyclopropanes as pure antiestrogens” (1991) come the findings set out here.

What is called inhibition is how much of the control response was suppressed.

Assay [1] has as its target T1, Estrogen receptor (Mus musculus) (UniProt O08537+P19785). Nature of the assay: Antagonism of estradiol induced uterine weight gain in immature mice at 4 ug; Activity is expressed as anti-uterotrophic % reduction. It counts as functional. Set-up: scale not given: the % may be the effect or the level left. An outline of the steps:
(§1)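 Immature (17-19 days, 8-10 g) female Swiss-Webster mice, groups of six. Daily sc injections in the nape for 3 consecutive days. Estradiol in sesame oil (0.1 µg/mL, 0.1 mL; total 0.03 µg) plus 0.05 mL test compound in isopropyl myristate, given at separate sites. Vehicle and estradiol-only controls. Uteri cleaned, blotted and weighed 24 h after the last dose. % reduction of the estradiol-induced weight gain.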

Assay [2] is filed under the species Mus musculus. The assay is described as follows: Ability to antagonize uterine weight gain in immature mice, at a dose of 750 ug; Activity is expressed as anti-uterotrophic % reduction. It counts as functional. More on the design: scale not given: the % may be the effect or the level left. An outline of the steps: as §1
For assay [3], the species on record is Mus musculus. Nature of the assay: Ability to antagonize uterine weight gain in immature mice, at a dose of 30 ug; Activity is expressed as anti-uterotrophic % reduction. It counts as functional. More on the design: scale not given: the % may be the effect or the level left. An outline of the steps: as §1
For assay [4], the species on record is Mus musculus. The assay is described as follows: Ability to antagonize uterine weight gain in immature mice, at a dose of 150 ug; Activity is expressed as anti-uterotrophic % reduction. It counts as functional. Set-up: scale not given: the % may be the effect or the level left. An outline of the steps: as §1
The target of assay [5] is T1, Estrogen receptor (Mus musculus). The assay is described as follows: Antagonism of estradiol induced uterine weight gain in immature mice at 10 ug; Activity is expressed as anti-uterotrophic % reduction. It counts as functional. More on the design: scale not given: the % may be the effect or the level left. An outline of the steps: as §1
For assay [6] the target is unchanged. Nature of the assay: Antagonism of estradiol induced uterine weight gain in immature mice at 30 ug. It counts as functional. Set-up: scale not given: the % may be the effect or the level left. An outline of the steps:
as §1

Assay [7] has as its target Estrogen receptor (Homo sapiens) (UniProt Q92731+P03372). Nature of the assay: Antiproliferative activity against estrogen receptor positive MCF-7 human breast cancer cell line at 10e-9 M. It counts as functional, cell-based. The conditions noted are these: MCF7. Put shortly:
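MCF-7 cells in phenol-red-free RPMI 1640 with 5% calf serum, 2 mM L-glutamine and antibiotics, 37 °C, 5% CO2. Plated at 7.5 × 10⁴ cells/well, then allowed to attach for 2 days. Compound in 11:9 PEG 400–EtOH (final vehicle 0.1%) added on alternate days. Viable cells counted on day 4 by trypan blue exclusion, triplicate. % inhibition versus vehicle control.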

The target in assay [8] is T1, Estrogen receptor (Mus musculus). Nature of the assay: Antagonism of estradiol induced uterine weight gain in immature mice at 150 ug.(p<0.01). Set-up: scale not given: the % may be the effect or the level left. It counts as functional. Put shortly:
as §1

Assay [9] shares this target. Nature of the assay: Antagonism of estradiol induced uterine weight gain in immature mice at 400 ug; Activity is expressed as anti-uterotrophic % reduction. It counts as functional. More on the design: scale not given: the % may be the effect or the level left. Put shortly:
as §1

The target is the same in assay [10]. The assay is described as follows: Antagonism of estradiol induced uterine weight gain in immature mice at 800 ug; Activity is expressed as anti-uterotrophic % reduction. It counts as functional. More on the design: scale not given: the % may be the effect or the level left. Put shortly:
as §1

The target is the same in assay [11]. Nature of the assay: Antagonism of estradiol induced uterine weight gain in immature mice at 200 ug; Activity is expressed as anti-uterotrophic % reduction. It counts as functional. More on the design: scale not given: the % may be the effect or the level left. Put shortly:
as §1

Assay [12] has as its target Estrogen receptor (Rattus norvegicus) (UniProt P06211+Q62986). Nature of the assay: Relative binding affinity for estrogen receptor in rat uterine cytosol by displacement of [3H]-estradiol. The conditions noted are these: Uterus. An outline of the steps: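 Uterine cytosol from immature Sprague-Dawley rats (17-19 days) primed with estradiol (0.53 µg sc daily ×3). Competitive displacement of [3H]estradiol, with free ligand removed by dextran-coated charcoal. Parallel incubations with 4 × 10⁻⁶ diethylstilbestrol define nonspecific binding, which is subtracted. RBA relative to estradiol = 100%, by Bliss method, duplicates.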
For orientation: Loss of bound radioactivity is the signal in a displacement assay; it reports binding, not function.

Assay [13] has as its target T1, Estrogen receptor (Mus musculus). Nature of the assay: Antagonism of estradiol induced uterine weight gain in immature mice at 750 ug; Activity is expressed as anti-uterotrophic % reduction. It counts as functional. Set-up: scale not given: the % may be the effect or the level left. Put shortly:
as §1

T1 sequence (O08537 whole entry, looked up): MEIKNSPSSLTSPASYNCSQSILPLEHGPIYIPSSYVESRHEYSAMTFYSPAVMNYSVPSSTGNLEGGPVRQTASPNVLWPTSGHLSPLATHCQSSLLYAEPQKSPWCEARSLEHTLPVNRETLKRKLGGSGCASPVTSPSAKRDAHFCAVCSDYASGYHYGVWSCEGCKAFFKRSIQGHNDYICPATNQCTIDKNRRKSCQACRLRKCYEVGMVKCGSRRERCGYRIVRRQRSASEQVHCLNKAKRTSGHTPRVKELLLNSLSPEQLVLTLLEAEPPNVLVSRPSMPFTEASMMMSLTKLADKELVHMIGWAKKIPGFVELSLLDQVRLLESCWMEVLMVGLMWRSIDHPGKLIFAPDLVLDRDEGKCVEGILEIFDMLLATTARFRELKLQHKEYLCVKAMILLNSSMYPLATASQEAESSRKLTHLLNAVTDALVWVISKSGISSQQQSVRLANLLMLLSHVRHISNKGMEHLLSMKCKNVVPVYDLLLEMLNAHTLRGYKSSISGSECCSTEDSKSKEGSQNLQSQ
T1 sequence (P19785 whole entry, looked up): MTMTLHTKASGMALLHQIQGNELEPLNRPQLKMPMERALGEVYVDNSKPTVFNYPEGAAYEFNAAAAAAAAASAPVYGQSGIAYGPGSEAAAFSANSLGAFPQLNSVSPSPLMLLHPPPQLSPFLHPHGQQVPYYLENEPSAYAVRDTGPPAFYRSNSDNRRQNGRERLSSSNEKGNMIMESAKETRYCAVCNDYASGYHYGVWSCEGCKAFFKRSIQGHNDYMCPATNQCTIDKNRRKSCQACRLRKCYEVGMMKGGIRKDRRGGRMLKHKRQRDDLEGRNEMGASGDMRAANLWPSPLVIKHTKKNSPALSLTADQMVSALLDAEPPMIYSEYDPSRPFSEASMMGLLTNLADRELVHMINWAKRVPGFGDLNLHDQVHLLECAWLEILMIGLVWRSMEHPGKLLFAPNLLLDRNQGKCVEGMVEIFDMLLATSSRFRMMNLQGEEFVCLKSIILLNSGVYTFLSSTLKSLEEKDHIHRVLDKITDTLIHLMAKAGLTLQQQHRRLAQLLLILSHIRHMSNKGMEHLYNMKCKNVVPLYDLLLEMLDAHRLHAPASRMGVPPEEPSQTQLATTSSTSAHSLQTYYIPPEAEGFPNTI

`COc1ccc(C2(c3ccc(OCCN(C)C)cc3)C(c3ccccc3)C2(Cl)Cl)cc1` (configuration not stated): the Activity is -10% in assay [1]; 53% in the assay filed under Mus musculus [2]; 33% in the assay listed under Mus musculus [3]; 42% in the assay listed under Mus musculus [4]; 6% in assay [5].

Regarding `COc1ccc(C2C(Cl)=C(c3ccc(OCc4ccccc4)cc3)c3ccc(OC)cc32)cc1` (configuration not stated), the Activity is reported as 0% in the assay listed under Mus musculus [2], 14% in the assay filed under Mus musculus [3] and 4% in the assay listed under Mus musculus [4].

With `COc1ccc(C2(c3ccc(O)cc3)C(c3ccccc3)C2(Cl)Cl)cc1` (stereo in doubt; 6b), the Activity in the assay filed under Mus musculus [2] is on record as 41%; in the assay listed under Mus musculus [3] it was 15%; in the assay filed under Mus musculus [4] it was -7%.

For the compound `COc1ccc(C2(c3ccc(O)cc3)C(c3ccccc3)C2(Cl)Cl)cc1` (stereo in doubt; 6c), the Activity in the assay filed under Mus musculus [2] worked out at 22%; in the assay filed under Mus musculus [3], 28%; in the assay listed under Mus musculus [4], 18%.

As to `COc1ccc(C2C(Cl)(Cl)C2(c2ccc(OC)cc2)c2ccc(OCc3ccccc3)cc2)cc1` (configuration not stated), the Activity in assay [6] turned out to be 15%; in the assay listed under Mus musculus [2], 2%; in the assay listed under Mus musculus [4], 49%; in assay [5] it was 2%.

As for `COc1ccc(C2=C(Cl)C(c3ccc(OC)cc3)c3cc(OC)ccc32)cc1` (configuration not stated), the Activity in the assay listed under Mus musculus [2] was 28%; in the assay listed under Mus musculus [3], 27%; in the assay filed under Mus musculus [4], -6%.

As for `Oc1ccc(C2(c3ccccc3)C(c3ccccc3)C2(Cl)Cl)cc1` (configuration not stated), the Activity stood at 25% in the assay listed under Mus musculus [2], 23% in the assay listed under Mus musculus [3] and 12% in the assay listed under Mus musculus [4].

Turning to `COc1ccc(C2(c3ccccc3)C(c3ccccc3)C2(Cl)Cl)cc1` (configuration not stated), the Activity in the assay filed under Mus musculus [2] amounted to 33%; in the assay listed under Mus musculus [3], 22%; in the assay filed under Mus musculus [4], 49%. Also, the inhibition in [7] was 6.1%.

For `COc1ccc(C2(c3ccc(OCc4ccccc4)cc3)C(c3ccccc3)C2(Cl)Cl)cc1` (configuration not stated), the Activity was determined as 47% in assay [8], 22% in the assay listed under Mus musculus [2] and 37% in the assay listed under Mus musculus [3]. Also, the inhibition in assay [7] was 31.3%.

With `ClC1(Cl)C(c2ccccc2)C1c1ccccc1` (configuration not stated), the Activity was 42% in [9], 58% in [10] and 28% in assay [11].

`CC/C(=C(\c1ccccc1)c1ccc(OCCN(C)C)cc1)c1ccccc1` [TAMOXIFEN]: the Activity in the assay filed under Mus musculus [2] was -12%; in the assay filed under Mus musculus [3], 4%; in the assay filed under Mus musculus [4], 0%.

With `ClC1(Cl)C(c2ccccc2)C1(c1ccccc1)c1ccccc1` (configuration not stated), the Activity in the assay listed under Mus musculus [2] is on record as 13%; in the assay listed under Mus musculus [3], 11%; in the assay listed under Mus musculus [4], 3%. In [12], the RBA was 0.1%.

For `COc1ccc(C2C(Cl)(Cl)C2(c2ccc(O)cc2)c2ccc(OC)cc2)cc1` (configuration not stated), the Activity is listed as 26% in the assay listed under Mus musculus [2], 19% in the assay filed under Mus musculus [3] and 10% in the assay filed under Mus musculus [4].

Regarding `CCN(CC)CCOc1ccc(C(O)(Cc2ccc(OC)cc2)c2ccccc2)cc1` (configuration not stated), the Activity in the assay filed under Mus musculus [3] is 1%; in the assay filed under Mus musculus [4], 30%; in assay [13] it was 82%.

As for `COc1ccc(C2C(Cl)=C(c3ccc(O)cc3)c3ccc(OC)cc32)cc1` (configuration not stated), the Activity in the assay listed under Mus musculus [2] is recorded as 12%; in the assay listed under Mus musculus [3], 3%; in the assay filed under Mus musculus [4], 14%.

As for `CN(C)CCOc1ccc(C2(c3ccccc3)C(c3ccccc3)C2(Cl)Cl)cc1` (configuration not stated), the Activity in assay [1] was -6%; in the assay filed under Mus musculus [2], 18%; in the assay filed under Mus musculus [3], 37%; in the assay filed under Mus musculus [4], 30%; in [5], 10%. This compound had an inhibition in assay [7] of 12.4%.
